This passage reports max activation, EC50 and Activity results from ChEMBL document CHEMBL2331243, “Discovery and mechanism study of SIRT1 activators that promote the deacetylation of fluorophore-labeled substrate” (J Med Chem, 2013).

Test [1] addresses T1, NAD-dependent protein deacetylase sirtuin-3, mitochondrial (Homo sapiens) (UniProt Q9NTG7).
T1 sequence (whole entry): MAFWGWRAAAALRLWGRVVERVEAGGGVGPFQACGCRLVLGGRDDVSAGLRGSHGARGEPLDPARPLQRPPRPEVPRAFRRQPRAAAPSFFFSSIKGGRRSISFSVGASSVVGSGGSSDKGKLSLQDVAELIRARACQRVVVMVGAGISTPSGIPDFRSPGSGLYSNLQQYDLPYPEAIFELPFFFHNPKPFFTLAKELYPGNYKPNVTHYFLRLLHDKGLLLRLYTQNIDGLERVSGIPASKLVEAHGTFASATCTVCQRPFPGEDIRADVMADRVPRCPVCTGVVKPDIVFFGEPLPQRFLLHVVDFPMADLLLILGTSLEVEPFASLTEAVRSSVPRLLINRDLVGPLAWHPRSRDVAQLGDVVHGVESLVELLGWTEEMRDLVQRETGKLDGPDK
The test is described as follows: Activation of N-terminal His6-tagged SIRT3 (118 to 399 amino acid residues) (unknown origin) expressed in Escherichia coli BL21(DE3) using ac-RHKKac-AMC as substrate at 50 uM after 45 mins by fluorometric analysis relative to control. The method in brief:
(§1)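 Fluorescent deacetylation assay in 25 mM Tris, 137 mM NaCl, 2.7 mM KCl, 1 mM MgCl₂, pH 8.0, with 750 μM NAD⁺ and 31.25 μM ac-RHKK_ac-AMC. Enzyme was 3.6 μM SIRT3 or 4.2 μM GST-SIRT2, set to match SIRT1 activity. Trypsin released AMC from the deacetylated peptide, read at ex 340 / em 490 nm. Compounds were added from DMSO (DMSO as blank): single point at 50 μM, or 3-fold DMSO dilution series. EC1.5 (concentration giving 50% activity increase) and maximum activation were fitted to a dose–response function.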

For test [2], the target named is T2, NAD-dependent protein deacetylase sirtuin-1 (Homo sapiens) (UniProt Q96EB6).
T2 sequence (whole entry): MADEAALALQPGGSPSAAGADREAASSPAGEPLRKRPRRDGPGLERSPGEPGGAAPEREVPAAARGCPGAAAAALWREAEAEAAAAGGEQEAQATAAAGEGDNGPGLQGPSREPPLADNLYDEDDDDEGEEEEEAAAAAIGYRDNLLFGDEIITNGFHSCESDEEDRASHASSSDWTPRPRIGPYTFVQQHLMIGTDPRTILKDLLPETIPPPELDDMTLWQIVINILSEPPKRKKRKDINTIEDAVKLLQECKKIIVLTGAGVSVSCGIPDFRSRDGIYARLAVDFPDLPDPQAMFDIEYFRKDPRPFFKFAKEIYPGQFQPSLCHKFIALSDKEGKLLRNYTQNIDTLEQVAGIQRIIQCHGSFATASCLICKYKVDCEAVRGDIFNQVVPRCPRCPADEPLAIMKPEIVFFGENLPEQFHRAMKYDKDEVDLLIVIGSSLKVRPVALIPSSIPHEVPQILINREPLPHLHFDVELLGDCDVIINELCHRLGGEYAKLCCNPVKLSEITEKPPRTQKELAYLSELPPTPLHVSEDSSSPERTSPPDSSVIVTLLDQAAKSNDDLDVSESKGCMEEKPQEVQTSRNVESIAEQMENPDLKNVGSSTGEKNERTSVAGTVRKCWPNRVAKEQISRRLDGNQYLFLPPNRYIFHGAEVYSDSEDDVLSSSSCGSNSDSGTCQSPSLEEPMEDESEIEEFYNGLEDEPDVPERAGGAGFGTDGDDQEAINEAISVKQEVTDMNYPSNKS
The test can be described thus: Activation of N-terminal His6-tagged SIRT1 (156 to 664 amino acid residues) (unknown origin) expressed in Escherichia coli BL21(DE3) using ac-RHKKac-AMC as substrate at 50 uM after 45 mins by fluorimetric analysis relative to control. The gist of the method: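 Fluorogenic deacetylation screen: 1 μM SIRT1 with 750 μM NAD⁺ and 31.25 μM ac-RHKK_ac-AMC in Tris buffer (25 mM Tris, 137 mM NaCl, 2.7 mM KCl, 1 mM MgCl₂, pH 8.0). Compounds at 50 μM from DMSO stocks; DMSO alone as blank. Trypsin then releases AMC from deacetylated peptide; fluorescence read at 340/490 nm.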

For test [3], the target named is T3, NAD-dependent protein deacetylase sirtuin-3, mitochondrial (Homo sapiens, UniProt Q9NTG7).
T3 sequence (Q9NTG7 whole entry): T1 sequence (whole entry)
The test can be described thus: Activation of N-terminal His6-tagged SIRT3 (118 to 399 amino acid residues) (unknown origin) expressed in Escherichia coli BL21(DE3) using ac-RHKKac-AMC as substrate after 45 mins by fluorometric analysis. The gist of the method: as §1

Test [4] addresses T4, NAD-dependent protein deacetylase sirtuin-2 (Homo sapiens) (UniProt Q8IXJ6).
T4 sequence (whole entry): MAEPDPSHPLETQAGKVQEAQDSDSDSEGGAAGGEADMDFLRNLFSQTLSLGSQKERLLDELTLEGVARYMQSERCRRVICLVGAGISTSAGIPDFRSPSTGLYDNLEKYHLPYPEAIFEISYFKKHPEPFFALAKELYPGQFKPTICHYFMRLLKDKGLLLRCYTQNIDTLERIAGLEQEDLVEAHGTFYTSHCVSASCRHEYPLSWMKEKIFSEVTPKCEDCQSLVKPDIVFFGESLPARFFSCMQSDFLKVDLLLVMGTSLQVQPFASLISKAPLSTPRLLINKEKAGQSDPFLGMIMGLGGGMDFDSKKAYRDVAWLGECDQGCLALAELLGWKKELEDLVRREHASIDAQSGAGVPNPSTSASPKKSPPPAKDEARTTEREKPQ
The test can be described thus: Activation of at N-terminal GST-tagged SIRT2 (34 to 356 amino acid residues) (unknown origin) expressed in Escherichia coli BL21(DE3) using ac-RHKKac-AMC as substrate at 50 uM after 45 mins by fluorometric analysis relative to control. The gist of the method:
as §1

For test [5], the target named is T5, NAD-dependent protein deacetylase sirtuin-2 (Homo sapiens, UniProt Q8IXJ6).
T5 sequence (Q8IXJ6 whole entry): T4 sequence (whole entry)
The test is described as follows: Activation of at N-terminal GST-tagged SIRT2 (34 to 356 amino acid residues) (unknown origin) expressed in Escherichia coli BL21(DE3) using ac-RHKKac-AMC as substrate after 45 mins by fluorometric analysis. The gist of the method: as §1

Test [6] addresses T6, NAD-dependent protein deacetylase sirtuin-1 (Homo sapiens, UniProt Q96EB6).
T6 sequence (Q96EB6 whole entry): T2 sequence (whole entry)
The test can be described thus: Activation of N-terminal His6-tagged SIRT1 (156 to 664 amino acid residues) (unknown origin) expressed in Escherichia coli BL21(DE3) using ac-RHKKac-AMC as substrate after 45 mins by fluorometric analysis.

For test [7], the system named is T7, NAD-dependent protein deacetylase sirtuin-1 (Homo sapiens), Q96EB6 [R446A].
T7 sequence (whole entry): T2 sequence (whole entry) with R446A
The test is described as follows: Activation of SIRT1 R446A mutant (unknown origin) at 50 uM relative to control. The method in brief: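 SIRT1 R446A mutant made by site-directed mutagenesis, expressed in E. coli and purified on Ni-NTA. Fluorescent deacetylation assay used 1 μM enzyme, 750 μM NAD⁺, 31.25 μM ac-RHKK_ac-AMC and 50 μM compound versus DMSO, in Tris buffer pH 8.0. Trypsin released AMC from deacetylated peptide, read at ex 340/em 490 nm.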

The target of test [8] is T2, NAD-dependent protein deacetylase sirtuin-1 (Homo sapiens). The test can be described thus: Activation of SIRT1 in human MCF7 cells assessed as reduction in doxorubicin-induced acetyl-p53 level at >100 uM after 6 hrs by Western blotting analysis. Format: cell-based. The method in brief: (§2)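 MCF-7 cells were seeded at 1 × 10⁵ in DMEM with 10% fetal calf serum and grown 24 h at 37 °C, 5% CO₂. They then got gradient compound concentrations with 0.1 μM trichostatin and 5 μM doxorubicin for 6 h, then lysis. 50 μg protein was run on a 9% gel and blotted with polyclonal anti-acetyl-p53 (Lys382) at 4 °C overnight, with HRP anti-rabbit detection.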

The target is the same in test [9]. The test can be described thus: Activation of N-terminal His6-tagged SIRT1 (156 to 664 amino acid residues) (unknown origin) expressed in Escherichia coli BL21(DE3) using ac-RHKKac-NH2 as substrate after 45 mins by HPLC analysis.
For test [10] the target is unchanged. The test can be described thus: Activation of SIRT1 in human MCF7 cells assessed as reduction in doxorubicin-induced acetyl-p53 level at <100 uM after 6 hrs by Western blotting analysis. The format is cell-based. The method in brief:
as §2

Where a chain is given by its changes, count along the chain named. The source made the active and inactive calls. The calls are words filed in the database; no cut-off is given here.

In the case of `O=C(N/N=C/c1cc(Br)c(O)c(Br)c1O)c1ccc2cc(-c3ccccc3)ccc2c1`, the values for the max activation in test [1], in [2] and in test [4] were 199%, 194% and 257%, respectively. Besides, the results for the EC50 in test [3], in test [5] and in test [6] were 28.6 µM, 11.6 µM and 1.8 µM, respectively.

Regarding `Oc1ccc(/C=C/c2cc(O)cc(O)c2)cc1`, the max activation in test [2] worked out at 802%; in test [7], 239%. For the same compound, the result in test [8] was Active. The result in test [9] and in [10] was inactive.
